Assay results from ChEMBL document CHEMBL1126206, “Potential anti-AIDS naphthalenesulfonic acid derivatives. Synthesis and inhibition of HIV-1 induced cytopathogenesis and HIV-1 and HIV-2 reverse transcriptase activities” (J Med Chem, 1992).

Key:
MT4 = assay: Evaluated for 50% antiviral effective concentration based on inhibition of HIV-1 (HTLV-IIIB) induced cytopathogenicity in MT-4 cells; assay type: functional, cell-based; conditions: Homo sapiens
Summary of the method: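 MT-4 cells were infected with HIV-1 HTLV-IIIB at MOI 0.02 and cultured with a range of compound concentrations for 4 days. Viable cells were counted by MTT.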

[1] = Evaluated for 50% cytotoxic concentration based on reduction of viability of mock-infected cells; assay type: cell-based; conditions: human, MT4 cells (mock-infected)
Summary of the method: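 Mock-infected MT-4 cells were cultured with a range of compound concentrations for 4 days, and viability was read by MTT.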

[2] = target: Human immunodeficiency virus type 1 reverse transcriptase (Human immunodeficiency virus 1, UniProt Q72547); assay: Inhibition of purified HIV-1 reverse transcriptase
Summary of the method: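 Recombinant dimeric RT expressed in E. coli (HIV-1 p66/p51, HIV-2 p68/p55), 0.08 μg per reaction; identical conditions for both enzymes. Buffer: 50 mM Tris-HCl pH 8.0, 150 mM KCl, 5 mM MgCl2, 0.5 mM EGTA, 5 mM DTT, 0.3 mM glutathione. Template-primer poly(rA)·oligo(dT)12-18 with 20 μM TTP plus [3H]TTP. Compound in DMSO or water. Incubated 1 h at 37 °C, stopped with EGTA. Incorporation read on DE-81 filters by scintillation.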

Compound | IC50 [2] [µM] | EC50 (MT4) [µM] | CC50 [1] [µM]
Nc1ccc2c(S(=O)(=O)O)cc(S(=O)(=O)O)c(N)c2c1O |  | > 7.7 | 7.7
O=S(=O)(O)c1cc(NS(=O)(=O)c2ccc(-c3ccc(S(=O)(=O)Nc4cc(S(=O)(=O)O)cc5cc(S(=O)(=O)O)cc(S(=O)(=O)O)c45)cc3)cc2)c2c(S(=O)(=O)O)cc(S(=O)(=O)O)cc2c1 | > 849 | 36 | > 100
O=C(CCCCCCCCCCC(=O)Nc1cc(S(=O)(=O)O)cc2cc(S(=O)(=O)O)cc(S(=O)(=O)O)c12)Nc1cc(S(=O)(=O)O)cc2cc(S(=O)(=O)O)cc(S(=O)(=O)O)c12 | 136 | > 51 | > 100
O=C(O)c1cc(NS(=O)(=O)c2ccc(-c3ccc(S(=O)(=O)Nc4cc(C(=O)O)c(O)c(S(=O)(=O)O)c4)cc3)cc2)cc(S(=O)(=O)O)c1O | 427 | 52.5 | 247
CCCCCCCCCCCCCCCC(=O)Nc1cc(S(=O)(=O)O)cc2cc(S(=O)(=O)O)cc(O)c12 |  | 37 | 250
CCCCCCCCCCCCCCCC(=O)Oc1cc(S(=O)(=O)O)cc2cc(S(=O)(=O)O)cc(OC(=O)CCCCCCCCCCCCCCC)c12 |  | > 15 | 15
O=S(=O)(O)c1cc(S(=O)(=O)O)c2cc(NS(=O)(=O)c3ccc(-c4ccc(S(=O)(=O)Nc5ccc6cc(S(=O)(=O)O)cc(S(=O)(=O)O)c6c5)cc4)cc3)ccc2c1 | 125 | 29.5 | > 500
O=C(CCCCCCCCC(=O)Nc1cc(S(=O)(=O)O)cc2cc(S(=O)(=O)O)cc(O)c12)Nc1cc(S(=O)(=O)O)cc2cc(S(=O)(=O)O)cc(O)c12 | 52 | 9.7 | 288
Nc1cc(S(=O)(=O)O)c2ccccc2c1N | 50 | > 189 | 189
O=S(=O)(O)c1cc(O)c2c(O)cc(S(=O)(=O)O)cc2c1 [CHROMOTROPATE] |  | > 1180 | 1180
Cc1ccc(C(=O)Nc2ccc(S(=O)(=O)O)c3cc(S(=O)(=O)O)cc(S(=O)(=O)O)c23)cc1NC(=O)c1cccc(NC(=O)Nc2cccc(C(=O)Nc3cc(C(=O)Nc4ccc(S(=O)(=O)O)c5cc(S(=O)(=O)O)cc(S(=O)(=O)O)c45)ccc3C)c2)c1 [SURAMIN] |  | 8.2 | 250

The next lines start with results.

IC50 [2] [µM] | Compound | EC50 (MT4) [µM] | CC50 [1] [µM]
> 1000 | O=S(=O)(O)c1ccc(-c2ccc(S(=O)(=O)Nc3cc(S(=O)(=O)O)cc4cc(S(=O)(=O)O)cc(S(=O)(=O)O)c34)cc2)cc1 | > 100 | > 100
55 | CCCCCCCCCCCCCCCC(=O)Nc1cc(S(=O)(=O)O)cc2cc(S(=O)(=O)O)cc(S(=O)(=O)O)c12 | > 42 | 42
> 1000 | CC(=O)Nc1cc(S(=O)(=O)O)cc2cc(S(=O)(=O)O)cc(S(=O)(=O)O)c12 | > 100 | > 100
> 1000 | CC(=O)Nc1cc(S(=O)(=O)O)cc2cc(S(=O)(=O)O)cc(OC(C)=O)c12 | > 500 | > 500
> 1000 | O=C(O)CCCC(=O)Nc1cc(S(=O)(=O)O)cc2cc(S(=O)(=O)O)cc(O)c12 | > 500 | > 500
> 1000 | COc1cc(S(=O)(=O)O)cc2cc(S(=O)(=O)[O-])cc([N+](C)(C)C)c12 | > 500 | > 500
> 1000 | COc1cc(S(=O)(=O)O)cc2cc(S(=O)(=O)O)cc(N(C)C)c12 | > 500 | > 500
135 | O=C(O)CCCCCCCCC(=O)Nc1cc(S(=O)(=O)O)cc2cc(S(=O)(=O)O)cc(O)c12 | 134 | > 500
> 1000 | Nc1cc(S(=O)(=O)O)cc2cc(S(=O)(=O)O)cc(S(=O)(=O)O)c12 | > 100 | > 100
162 | Nc1c(S(=O)(=O)O)cc2cc(S(=O)(=O)O)cc(O)c2c1O | > 12 | 12
> 1000 | CC(=O)Oc1cc(S(=O)(=O)O)cc2cc(S(=O)(=O)O)cc(OC(C)=O)c12 | > 461 | 461
> 1000 | CC(=O)Oc1cc(S(=O)(=O)O)cc2cc(S(=O)(=O)O)c(N=Nc3ccccc3)c(OC(C)=O)c12 | > 500 | > 500
464 | O=C(Nc1cc(S(=O)(=O)O)cc2cc(S(=O)(=O)O)cc(O)c12)c1ccccc1 | 358 | > 500
243 | CC(=O)Nc1cc(S(=O)(=O)O)cc2cc(S(=O)(=O)O)cc(O)c12 | 53 | 402
> 1000 | Nc1ccc2cc(S(=O)(=O)O)cc(S(=O)(=O)O)c2c1 | > 500 | > 500
> 1000 | Nc1cc(S(=O)(=O)O)cc2cc(S(=O)(=O)O)cc(O)c12 | > 529 | 529
